Measurements from ChEMBL document CHEMBL1126270, “Synthesis of 3-[(2,3-dihydro-1,1,3-trioxo-1,2-benzisothiazol-2-yl)alkyl] 1,4-dihydropyridine-3,5-dicarboxylate derivatives as calcium channel modulators” (J Med Chem, 1992).

How the values were obtained:
[1] = target: T1, Voltage-dependent L-type calcium channel subunit alpha-1C (Oryctolagus cuniculus, UniProt P15381); experiment: Blockade of calcium-evoked contractions in depolarized aortic strips; format: functional, tissue-based, Aorta
Oryctolagus cuniculus [2] = organism: Oryctolagus cuniculus; experiment: Relative potency was evaluated. (relative potency = IC50 of compound / IC50 of nifedipine); format: functional
Oryctolagus cuniculus [3] = organism: Oryctolagus cuniculus; experiment: Inhibition of electrically stimulated rabbit left atria contraction.; format: functional
Method in brief: (§1)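 Rabbit left atria electrically driven (1 Hz, 10 ms, twice threshold voltage), equilibrated 1–1.5 h. Compounds added cumulatively (10^-10–10^-6 M), diluted from DMSO stocks into Krebs–Henseleit, final DMSO <0.1%. Isometric force recorded; IC50 from contractile force relative to initial control values, with 95% confidence limits.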

Oryctolagus cuniculus [4] = organism: Oryctolagus cuniculus; experiment: Blockade of calcium-evoked contractions evaluated in depolarized rabbit aortic strips; format: functional; conditions: Aorta
Method in brief: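 Male New Zealand rabbit thoracic aorta, helicoidal strips, 2.5 g preload, Krebs–bicarbonate, 37 °C, 95% O2/5% CO2, pH 7.4. After 1 h equilibration, depolarized with 35 mM K+; 1.5 mM Ca2+ added 10 min later, repeated until reproducible. Compound at increasing concentrations from 20 min before and during Ca2+ addition; responses normalized to initial tension; IC50 by Finney method.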

Oryctolagus cuniculus [5] = organism: Oryctolagus cuniculus; experiment: Relative potency evaluated (relative potency = IC50 of compound / IC50 of nifedipine) in rabbit; format: functional
[6] = target: T1, Voltage-dependent L-type calcium channel subunit alpha-1C; experiment: Selectivity index was measured as the IC50 needed to depress the heart beat divided by IC50 needed to block [Ca2+] contractions in rabbit aortic strips; format: functional, tissue-based, Aorta
Rattus norvegicus [7] = organism: Rattus norvegicus; experiment: Compound evaluated for reducing diastolic blood pressure in spontaneously hypertensive rats.; format: functional; conditions: Artery
Method in brief: (§2)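 Anesthetized (pentobarbitone 70 mg/kg ip) Okamoto SHR, 290 ± 30 g; carotid pressure, femoral vein dosing. Cumulative increasing iv bolus doses of 1, 3, 6, 10, 20, 30 µg/kg in PEG-400 (0.1 mL/kg), each recorded 15 min; ED25 for lowering SBP and DBP and duration of hypotensive action estimated.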

Rattus norvegicus [8] = organism: Rattus norvegicus; experiment: Reducing systolic blood pressure in spontaneously hypertensive rats.; format: functional; conditions: Artery
Method in brief: (§3)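 Conscious SHR trained 2 weeks, warmed at 31 ± 1 °C for 2 h; tail plethysmography SBP, mean of five readings; only rats above 170 mmHg used. After 24 h fasting, 20 mg/kg by gavage in 20% PEG-400/0.5% methylcellulose (10 mL/kg); SBP change read 1 h post-dose, n = 12.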

Rattus norvegicus [9] = organism: Rattus norvegicus; experiment: Duration of action in spontaneously hypertensive rats.; format: functional; method in brief: as §2
Rattus norvegicus [10] = experiment: Systolic blood pressure after administration of a single oral dose (20 mg/kg) in spontaneously hypertensive rats; format: functional; method in brief: as §3
Oryctolagus cuniculus [11] = organism: Oryctolagus cuniculus; experiment: Recovery of the initial contraction of rabbit aortic strips, blocked at 10e-7 M concentration.; conditions: Aorta
Oryctolagus cuniculus [12] = organism: Oryctolagus cuniculus; experiment: Inhibition of electrically stimulated rabbit left atria contraction; format: functional; method in brief: as §1
Rattus norvegicus [13] = experiment: Systolic blood pressure after administration of a single oral dose (20 mg/kg) in spontaneously hypertensive rats.; format: functional; method in brief: as §3
Oryctolagus cuniculus [14] = organism: Oryctolagus cuniculus; experiment: Maximum contractile force in rabbit aorta strips; format: functional
Method in brief: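 Rabbit aortic strips, after equilibration in Ca2+-free Krebs, switched to buffer with 10 mM K+. Repeated 1.5 mM Ca2+ pulses until reproducible. Increasing compound concentrations each given 10 min before a further 1.5 mM Ca2+ pulse. Maximum contractile force (mg) taken as vasoconstrictor effect; data as mean ± SEM at 10^-6 M.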

T1 sequence (P15381 whole entry): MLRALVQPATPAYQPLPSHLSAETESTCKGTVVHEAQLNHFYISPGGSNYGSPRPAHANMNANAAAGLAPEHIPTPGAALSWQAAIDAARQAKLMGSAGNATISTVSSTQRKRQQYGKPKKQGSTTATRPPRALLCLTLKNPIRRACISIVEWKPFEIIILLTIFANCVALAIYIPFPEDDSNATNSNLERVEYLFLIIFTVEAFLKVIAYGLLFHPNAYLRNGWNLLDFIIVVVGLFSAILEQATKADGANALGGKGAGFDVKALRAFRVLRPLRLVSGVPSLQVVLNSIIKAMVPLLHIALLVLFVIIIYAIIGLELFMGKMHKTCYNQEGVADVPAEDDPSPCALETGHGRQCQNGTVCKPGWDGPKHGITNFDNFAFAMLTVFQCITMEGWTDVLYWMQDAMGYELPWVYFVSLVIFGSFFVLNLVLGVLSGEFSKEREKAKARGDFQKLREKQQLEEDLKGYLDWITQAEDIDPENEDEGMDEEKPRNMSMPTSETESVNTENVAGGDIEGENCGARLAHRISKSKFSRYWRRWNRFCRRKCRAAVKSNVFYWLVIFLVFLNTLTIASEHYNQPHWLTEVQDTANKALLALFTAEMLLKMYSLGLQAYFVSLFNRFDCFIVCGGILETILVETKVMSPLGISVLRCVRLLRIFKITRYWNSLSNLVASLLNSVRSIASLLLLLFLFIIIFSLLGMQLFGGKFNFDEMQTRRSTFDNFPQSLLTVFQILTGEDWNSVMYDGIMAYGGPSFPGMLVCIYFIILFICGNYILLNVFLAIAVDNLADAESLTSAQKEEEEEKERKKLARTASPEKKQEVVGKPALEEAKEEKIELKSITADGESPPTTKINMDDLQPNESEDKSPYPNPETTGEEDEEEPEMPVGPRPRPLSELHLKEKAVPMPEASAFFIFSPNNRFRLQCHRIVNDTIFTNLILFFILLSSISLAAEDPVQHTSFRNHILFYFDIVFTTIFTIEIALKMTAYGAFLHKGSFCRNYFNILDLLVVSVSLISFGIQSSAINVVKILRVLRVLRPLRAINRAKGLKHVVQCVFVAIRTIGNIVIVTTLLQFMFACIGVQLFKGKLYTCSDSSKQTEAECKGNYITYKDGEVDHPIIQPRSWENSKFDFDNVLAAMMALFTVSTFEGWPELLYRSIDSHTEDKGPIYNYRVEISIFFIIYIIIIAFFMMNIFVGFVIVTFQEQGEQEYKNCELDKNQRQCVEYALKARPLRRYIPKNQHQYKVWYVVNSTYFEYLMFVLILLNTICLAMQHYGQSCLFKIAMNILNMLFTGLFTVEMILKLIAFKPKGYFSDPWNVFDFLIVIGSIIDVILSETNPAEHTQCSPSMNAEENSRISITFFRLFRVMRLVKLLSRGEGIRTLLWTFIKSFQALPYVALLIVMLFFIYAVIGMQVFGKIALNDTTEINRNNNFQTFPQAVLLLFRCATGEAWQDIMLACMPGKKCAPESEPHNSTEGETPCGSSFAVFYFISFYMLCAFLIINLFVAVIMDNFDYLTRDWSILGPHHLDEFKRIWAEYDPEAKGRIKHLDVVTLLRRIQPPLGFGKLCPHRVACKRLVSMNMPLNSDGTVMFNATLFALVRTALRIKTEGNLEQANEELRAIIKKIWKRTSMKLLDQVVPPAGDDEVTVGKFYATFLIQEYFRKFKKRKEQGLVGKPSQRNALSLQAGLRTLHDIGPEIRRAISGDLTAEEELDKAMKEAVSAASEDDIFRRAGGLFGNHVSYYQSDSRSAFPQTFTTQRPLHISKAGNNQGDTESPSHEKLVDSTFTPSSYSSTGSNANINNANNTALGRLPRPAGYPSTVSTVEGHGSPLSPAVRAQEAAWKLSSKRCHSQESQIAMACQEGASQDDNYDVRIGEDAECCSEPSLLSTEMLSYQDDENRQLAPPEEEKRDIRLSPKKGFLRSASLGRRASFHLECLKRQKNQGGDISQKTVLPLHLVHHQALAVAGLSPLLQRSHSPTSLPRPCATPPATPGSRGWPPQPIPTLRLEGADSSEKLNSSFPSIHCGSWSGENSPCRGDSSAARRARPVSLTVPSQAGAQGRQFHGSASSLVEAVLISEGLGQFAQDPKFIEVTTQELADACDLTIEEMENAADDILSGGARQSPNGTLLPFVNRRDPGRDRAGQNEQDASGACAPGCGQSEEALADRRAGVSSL

SMILES	IC50 [1]	Relative potency (Oryctolagus cuniculus [2])	IC50 (Oryctolagus cuniculus [4])	Relative potency (Oryctolagus cuniculus [5])	Selectivity index [6]	Recovery (Oryctolagus cuniculus [11])	further results
CO/C(O)=C1\C(C)=NC(C)=C(C(=O)OCN2C(=O)c3ccccc3S2(=O)=O)C1c1cccc(Cl)c1Cl (stereo not given)	5.1 nM	0.6	–	–	–	–	–
CC1=NC(C)=C(C(=O)OCN2C(=O)c3ccccc3S2(=O)=O)C(c2ccccc2Cl)/C1=C(\O)OCC1CCCO1 (stereo not given)	10.1 nM	0.3	–	–	–	–	–
CCO/C(O)=C1\C(C)=NC(C)=C(C(=O)OCCCN2C(=O)c3ccccc3S2(=O)=O)C1c1cccc(Cl)c1Cl (stereo not given)	–	–	1.8 nM	1.6	200	0%	IC50 (Oryctolagus cuniculus [3]): 353 nM; ED25 (Rattus norvegicus [7]): 0.012 mg/kg; ED25 (Rattus norvegicus [8]): 0.015 mg/kg; Duration (Rattus norvegicus [9]): 2 min; SBP change (Rattus norvegicus [10]): 36%
CO/C(O)=C1\C(C)=NC(C)=C(C(=O)OCN2C(=O)c3ccccc3S2(=O)=O)C1c1cccc([N+](=O)[O-])c1 (stereo not given)	15.1 nM	0.2	–	–	–	–	–
CC1=NC(C)=C(C(=O)OCCCN2C(=O)c3ccccc3S2(=O)=O)C(c2ccccc2[N+](=O)[O-])/C1=C(\O)OC(C)C (stereo not given)	–	–	1.2 nM	2.4	15	0.2%	IC50 (Oryctolagus cuniculus [12]): 18.6 nM
CC1=NC(C)=C(C(=O)OCCN2C(=O)c3ccccc3S2(=O)=O)C(c2ccccc2C(F)(F)F)/C1=C(\O)OC(C)C (stereo not given)	–	–	1 nM	2.5	103	0.5%	IC50 (Oryctolagus cuniculus [3]): 102 nM; ED25 (Rattus norvegicus [7]): 0.008 mg/kg; ED25 (Rattus norvegicus [8]): 0.009 mg/kg; Duration (Rattus norvegicus [9]): >15 min; SBP change (Rattus norvegicus [13]): 37%
CCO/C(O)=C1\C(C)=NC(C)=C(C(=O)OCCN2C(=O)c3ccccc3S2(=O)=O)C1c1ccccc1C(F)(F)F (stereo not given)	–	–	0.5 nM	5.8	152	14.5%	IC50 (Oryctolagus cuniculus [12]): 74.4 nM
CC1=NC(C)=C(C(=O)OCCN2C(=O)c3ccccc3S2(=O)=O)C(c2cccc([N+](=O)[O-])c2)/C1=C(\O)OCC1CCCO1 (stereo not given)	–	–	107 nM	<0.1	–	–	Max contractile force (Oryctolagus cuniculus [14]): 570 mg
CCCO/C(O)=C1\C(C)=NC(C)=C(C(=O)OCN2C(=O)c3ccccc3S2(=O)=O)C1c1cccc([N+](=O)[O-])c1 (stereo not given)	64.5 nM	<0.1	–	–	–	–	–
CO/C(O)=C1\C(C)=NC(C)=C(C(=O)OCN2C(=O)c3ccccc3S2(=O)=O)C1c1ccccc1[N+](=O)[O-] (stereo not given)	30.9 nM	0.1	–	–	–	–	–
CC1=NC(C)=C(C(=O)OCCN2C(=O)c3ccccc3S2(=O)=O)C(c2ccccc2Cl)/C1=C(\O)OCC1CCCCO1 (stereo not given)	–	–	348 nM	<0.1	–	–	Max contractile force (Oryctolagus cuniculus [14]): 510 mg
CC1=NC(C)=C(C(=O)OCN2C(=O)c3ccccc3S2(=O)=O)C(c2ccccc2C(F)(F)F)/C1=C(\O)OCC1CCCCO1 (stereo not given)	3.6 nM	0.8	–	–	–	–	–
CC1=NC(C)=C(C(=O)OCCCN2C(=O)c3ccccc3S2(=O)=O)C(c2cccc(Cl)c2Cl)/C1=C(\O)OC(C)C (stereo not given)	–	–	2.1 nM	1.4	75	0%	IC50 (Oryctolagus cuniculus [3]): 157 nM; SBP change (Rattus norvegicus [10]): 11%
CC1=NC(C)=C(C(=O)OCCN2C(=O)c3ccccc3S2(=O)=O)C(c2cccc([N+](=O)[O-])c2)/C1=C(\O)OC(C)C (stereo not given)	–	–	0.3 nM	9.7	137	0%	IC50 (Oryctolagus cuniculus [3]): 37 nM; SBP change (Rattus norvegicus [13]): 20%
CO/C(O)=C1\C(C)=NC(C)=C(C(=O)OCCCN2C(=O)c3ccccc3S2(=O)=O)C1c1cccc(Cl)c1Cl (stereo not given)	–	–	0.8 nM	3.6	686	0%	IC50 (Oryctolagus cuniculus [12]): 521 nM; ED25 (Rattus norvegicus [7]): 0.01 mg/kg; ED25 (Rattus norvegicus [8]): 0.012 mg/kg; Duration (Rattus norvegicus [9]): >15 min; SBP change (Rattus norvegicus [10]): 35%
CC1=NC(C)=C(C(=O)OCCCN2C(=O)c3ccccc3S2(=O)=O)C(c2ccccc2C(F)(F)F)/C1=C(\O)OCC1CCCCO1 (stereo not given)	–	–	1.4 nM	2.1	121	5%	IC50 (Oryctolagus cuniculus [12]): 168 nM
CC1=NC(C)=C(C(=O)OCCN2C(=O)c3ccccc3S2(=O)=O)C(c2cccc(Cl)c2Cl)/C1=C(\O)OC(C)C (stereo not given)	–	–	0.3 nM	10	2744	0%	IC50 (Oryctolagus cuniculus [3]): 686 nM; SBP change (Rattus norvegicus [10]): 8%
CC1=NC(C)=C(C(=O)OCCN2C(=O)c3ccccc3S2(=O)=O)C(c2ccccc2[N+](=O)[O-])/C1=C(\O)OCC1CCCCO1 (stereo not given)	–	–	> 1000 nM	–	–	–	Max contractile force (Oryctolagus cuniculus [14]): 990 mg
CC1=NC(C)=C(C(=O)OCCN2C(=O)c3ccccc3S2(=O)=O)C(c2cccc(Cl)c2Cl)/C1=C(\O)OC(C)(C)C (stereo not given)	–	–	2.3 nM	1.3	122	0%	IC50 (Oryctolagus cuniculus [3]): 281 nM; ED25 (Rattus norvegicus [7]): 0.011 mg/kg; ED25 (Rattus norvegicus [8]): 0.014 mg/kg; Duration (Rattus norvegicus [9]): >15 min; SBP change (Rattus norvegicus [10]): 36%
CO/C(O)=C1\C(C)=NC(C)=C(C(=O)OCCN2C(=O)c3ccccc3S2(=O)=O)C1c1ccccc1Cl (stereo not given)	–	–	> 1000 nM	–	–	–	Max contractile force (Oryctolagus cuniculus [14]): 610 mg
CCO/C(O)=C1\C(C)=NC(C)=C(C(=O)OCN2C(=O)c3ccccc3S2(=O)=O)C1c1cccc([N+](=O)[O-])c1 (stereo not given)	3.3 nM	0.1	–	–	–	–	–
CC1=NC(C)=C(C(=O)OCN2C(=O)c3ccccc3S2(=O)=O)C(c2cccc([N+](=O)[O-])c2)/C1=C(\O)OC(C)(C)C (stereo not given)	7.8 nM	0.4	–	–	–	–	–
CC1=NC(C)=C(C(=O)OCCN2C(=O)c3ccccc3S2(=O)=O)C(c2cccc([N+](=O)[O-])c2)/C1=C(\O)OC(C)(C)C (stereo not given)	–	–	1.6 nM	1.8	72	0%	IC50 (Oryctolagus cuniculus [12]): 115 nM; SBP change (Rattus norvegicus [13]): 25%
CC1=NC(C)=C(C(=O)OCN2C(=O)c3ccccc3S2(=O)=O)C(c2cccc([N+](=O)[O-])c2)/C1=C(\O)OCC1CCCCO1 (stereo not given)	13.3 nM	0.2	–	–	–	–	–
CO/C(O)=C1\C(C)=NC(C)=C(C(=O)OCCN2C(=O)c3ccccc3S2(=O)=O)C1c1ccccc1C(F)(F)F (stereo not given)	–	–	> 1000 nM	–	–	–	Max contractile force (Oryctolagus cuniculus [14]): 420 mg
